# Measurements taken from ChEMBL document CHEMBL3352511, “Pyrrole-3-carboxamides as potent and selective JAK2 inhibitors” (Bioorg Med Chem, 2014).
# Assays:
# [1] = target: Tyrosine-protein kinase JAK2 (Homo sapiens, UniProt O60674)
# [2] = target: Tyrosine-protein kinase JAK2 (Homo sapiens, UniProt O60674, V617F)
# [3] = Antiproliferative activity against human DERL7 cells after 72 hrs by Cell Titer-Glo assay; type: functional, cell-based; details: DERL7, 72 h
# [4] = system: A2780; assay: Antiproliferative activity against human A2780 cells after 72 hrs by Cell Titer-Glo assay; type: functional, cell-based; details: A2780, 72 h
# [5] = Solubility of the compound in buffer at pH7; type: physicochemical; details: pH 7
# [6] = Cmax in Balb nu/nu mouse at 10 mg/kg, iv; type: ADME, organism-based; parameters: dose 10 mg/kg, route intravenous; details: in vivo
# Procedure, shortened: (§1)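 Overnight-fasted male Nu/Nu mice, single intravenous dose in 10% Tween 80 in 5% dextrose, three mice. Saphenous vein blood taken at predose, 0.083, 0.5, 1, 6 and 24 h. Plasma obtained by centrifugation at 10,000g, 3 min, 4 °C, stored at -80 °C, then analysed by LC/MS/MS.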
# [7] = system: Mus musculus; assay: (§2) AUC(infinity) in Balb nu/nu mouse at 10 mg/kg, iv; type: ADME, organism-based, Plasma; parameters: dose 10 mg/kg, route intravenous, time infinity; details: in vivo
# Procedure, shortened: as §1
# [8] = Volume of distribution at steady state in Balb nu/nu mouse at 10 mg/kg, iv; type: ADME, organism-based; parameters: dose 10 mg/kg, route intravenous; details: in vivo, read-out: Vdss
# Procedure, shortened: as §1
# [9] = Half life in Balb nu/nu mouse at 10 mg/kg, iv; type: ADME, organism-based; parameters: dose 10 mg/kg, route intravenous; details: in vivo
# Procedure, shortened: as §1
# [10] = Cmax in Balb nu/nu mouse at 10 mg/kg, po; type: ADME, organism-based; parameters: dose 10 mg/kg, route oral; details: in vivo
# Procedure, shortened: (§3)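 Overnight-fasted male Nu/Nu mice, single oral dose in 0.5% methocel, three mice. Saphenous vein blood taken at predose, 0.083, 0.5, 1, 6 and 24 h. Plasma obtained by centrifugation at 10,000g, 3 min, 4 °C, stored at -80 °C, then analysed by LC/MS/MS.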
# [11] = AUC(infinity) in Balb nu/nu mouse at 10 mg/kg, po; type: ADME, organism-based; parameters: time infinity, dose 10 mg/kg, route oral; details: plasma
# Procedure, shortened: as §3
# [12] = Half life in Balb nu/nu mouse at 10 mg/kg, po; type: ADME, organism-based; parameters: dose 10 mg/kg, route oral; details: in vivo
# Procedure, shortened: as §3
# [13] = Oral bioavailability in Balb nu/nu mouse at 10 mg/kg; type: ADME, organism-based; details: in vivo
# Procedure, shortened: as §3
# [14] = as §2; type: ADME, organism-based, Plasma; parameters: dose 10 mg/kg, route intravenous, time infinity; details: Balb nu/nu, plasma
# Procedure, shortened: as §1
# [15] = Clearance in Balb nu/nu mouse at 10 mg/kg, iv; type: ADME, organism-based; parameters: dose 10 mg/kg, route intravenous; details: in vivo
# Procedure, shortened: as §1
# Chain of Tyrosine-protein kinase JAK2 (Homo sapiens, UniProt O60674, V617F) (O60674 whole entry V617F): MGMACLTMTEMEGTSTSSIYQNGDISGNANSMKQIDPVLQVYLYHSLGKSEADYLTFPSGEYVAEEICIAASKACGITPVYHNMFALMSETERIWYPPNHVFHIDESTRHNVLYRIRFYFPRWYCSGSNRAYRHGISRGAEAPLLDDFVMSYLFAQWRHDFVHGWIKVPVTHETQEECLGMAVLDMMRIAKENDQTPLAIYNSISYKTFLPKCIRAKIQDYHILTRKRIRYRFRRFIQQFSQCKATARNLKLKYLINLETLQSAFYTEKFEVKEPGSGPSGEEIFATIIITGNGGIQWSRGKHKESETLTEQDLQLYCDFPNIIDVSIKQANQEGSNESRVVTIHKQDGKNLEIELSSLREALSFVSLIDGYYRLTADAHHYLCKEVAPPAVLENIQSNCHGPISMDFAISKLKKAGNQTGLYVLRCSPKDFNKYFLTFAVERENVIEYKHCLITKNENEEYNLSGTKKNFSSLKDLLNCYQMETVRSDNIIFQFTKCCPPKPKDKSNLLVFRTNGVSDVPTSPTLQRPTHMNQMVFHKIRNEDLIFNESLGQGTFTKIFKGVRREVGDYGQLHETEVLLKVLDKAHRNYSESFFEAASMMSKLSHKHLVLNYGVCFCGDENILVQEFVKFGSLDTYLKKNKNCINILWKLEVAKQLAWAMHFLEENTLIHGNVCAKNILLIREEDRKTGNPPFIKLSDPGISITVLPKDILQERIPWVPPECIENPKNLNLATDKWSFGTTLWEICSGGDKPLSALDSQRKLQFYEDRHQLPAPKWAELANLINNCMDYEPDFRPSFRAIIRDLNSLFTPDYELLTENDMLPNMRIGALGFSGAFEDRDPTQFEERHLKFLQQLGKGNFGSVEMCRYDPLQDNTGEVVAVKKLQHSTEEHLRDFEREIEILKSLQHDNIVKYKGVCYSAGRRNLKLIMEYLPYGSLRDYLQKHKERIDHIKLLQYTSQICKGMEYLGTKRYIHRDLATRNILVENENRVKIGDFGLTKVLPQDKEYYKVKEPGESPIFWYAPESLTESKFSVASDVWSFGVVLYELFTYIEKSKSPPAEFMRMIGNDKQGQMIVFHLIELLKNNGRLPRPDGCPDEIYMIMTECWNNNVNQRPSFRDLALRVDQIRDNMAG
# Chain of Tyrosine-protein kinase JAK2 (Homo sapiens, UniProt O60674) (O60674 whole entry): as the sequence (O60674 whole entry V617F) above, with F617V counted along it
SMILES,IC50 [1] [nM],IC50 [2] [nM],other results
NC(=O)c1cc(-c2ccnc(N)n2)[nH]c1-c1cc(OC(F)(F)F)ccc1Cl,24,1100,
COc1ccc(Cl)cc1-c1[nH]c(-c2ccnc(N)n2)cc1C(N)=O,308,,
NC(=O)c1cc(-c2ccnc(N)n2)[nH]c1-c1ccccc1Cl,615,,
Cc1ccc(Cl)cc1-c1[nH]c(-c2ccnc(N)n2)cc1C(=O)NCCO,57,,
Cc1ccc(Cl)cc1-c1[nH]c(-c2ccncn2)cc1C(N)=O,1240,,
CNC(=O)c1cc(-c2ccnc(N)n2)[nH]c1-c1cc(Cl)ccc1C,35,480,IC50 [3]: 2070 nM; IC50 [4]: 980 nM
Cc1ccc(Cl)cc1-c1[nH]c(-c2ccnc(N)n2)cc1C(=O)NCc1ccccc1,154,,
CCNC(=O)c1cc(-c2ccnc(N)n2)[nH]c1-c1cc(Cl)ccc1C,109,,
Cc1ccc(Cl)cc1-c1[nH]c(-c2ccnc(N)n2)cc1C(=O)N(C)C,3060,,
Cc1ccc(Cl)cc1-c1[nH]c(-c2ccnc(N)n2)cc1C(N)=O,,,IC50 [3]: 740 nM; IC50 [4]: 380 nM
CCc1ccc(Cl)cc1-c1[nH]c(-c2ccnc(N)n2)cc1C(N)=O,,,IC50 [3]: 880 nM; IC50 [4]: 2000 nM; solubility [5]: 200 µM; Cmax [6]: 4.5 µM; AUC [7]: 2 µM·h; Vd [8]: 1.8 L/kg; half-life [9]: 12 min; Cmax [10]: 0.6 µM; AUC(0-inf) [11]: 0.7 µM·h; half-life [12]: 48 min; bioavailability [13]: 17%
NC(=O)c1cc(-c2ccnc(N)n2)[nH]c1-c1cc(Cl)ccc1C(F)(F)F,53,,
Cc1ccccc1-c1[nH]c(-c2ccnc(N)n2)cc1C(N)=O,695,,
Cc1ccc(Cl)cc1-c1c(C(N)=O)cc(-c2ccnc(N)n2)n1C,66,,
Cc1ccc(C(F)(F)F)cc1-c1[nH]c(-c2ccnc(N)n2)cc1C(N)=O,10,760,IC50 [3]: 640 nM; IC50 [4]: 440 nM
NC(=O)c1cc(-c2ccnc(N)n2)[nH]c1-c1cc(Cl)ccc1Cl,,700,IC50 [3]: 1660 nM; IC50 [4]: 2460 nM
Cc1ccc(Cl)cc1-c1[nH]c(-c2ccnc(N)n2)cc1C(=O)NC1CCN(C)CC1,46,> 3000,
NC(=O)c1cc(-c2ccnc(N)n2)[nH]c1-c1cc(C(F)(F)F)ccc1C(F)(F)F,21,3070,
NC(=O)c1cc(-c2ccnc(N)n2)[nH]c1-c1cccc(Cl)c1,617,,
CCc1ccc(C(F)(F)F)cc1-c1[nH]c(-c2ccnc(N)n2)cc1C(N)=O,,320,IC50 [3]: 1470 nM; IC50 [4]: 2210 nM; solubility [5]: 182 µM; Cmax [6]: 38.9 µM; AUC(0-inf) [14]: 20.7 µM·h; clearance [15]: 21.6 mL/min/kg; Vd [8]: 0.6 L/kg; half-life [9]: 60 min; Cmax [10]: 4.4 µM; AUC(0-inf) [11]: 4.6 µM·h; half-life [12]: 108 min; bioavailability [13]: 24%
Cc1ccc(Cl)cc1-c1c(C(N)=O)cc(-c2ccnc(Nc3ccc(N4CCN(C)CC4)cc3)n2)n1C,22,250,
Cc1ccc(Cl)cc1-c1[nH]c(-c2ccnc(N)n2)cc1C(=O)Nc1ccccc1,247,,
COc1ccc(CNc2nccc(-c3cc(C(N)=O)c(-c4cc(Cl)ccc4C)[nH]3)n2)cc1,394,,
Cc1ccc(Cl)cc1-c1[nH]c(-c2ccnc(N)n2)cc1C(=O)NCC(C)C,384,,
CC(C)c1ccc(Cl)cc1-c1[nH]c(-c2ccnc(N)n2)cc1C(N)=O,150,,
Cc1ccc(Cl)cc1-c1[nH]c(-c2ccnc(Nc3ccc(N4CCN(C)CC4)cc3)n2)cc1C(N)=O,59,,
NC(=O)c1cc(-c2ccnc(N)n2)[nH]c1-c1ccccc1,3200,,
Cc1ccc(Cl)cc1-c1[nH]c(-c2ccnc(N)n2)cc1C(=O)NCCF,114,,
CNCCNC(=O)c1cc(-c2ccnc(N)n2)[nH]c1-c1cc(Cl)ccc1C,44,> 3000,
